Results on 25 compounds are retold here after PubChem BioAssay AID720702 (The Scripps Research Institute Molecular Screening Center, 2013).

Molecules are shown by their SMILES. Hit rate of the full screen: of about 370,000 compounds, about 1,200 (0.32%) were called active.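 Rule for the calls: active = inhibition above the mean of all tested compounds plus 3 SD, set per campaign (cut at about 25% in these data); inactive = the rest.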 The full list was thinned out, with actives kept by preference.

Tyrosyl-DNA phosphodiesterase 2 (Homo sapiens), sequence (O95551 whole entry, looked up): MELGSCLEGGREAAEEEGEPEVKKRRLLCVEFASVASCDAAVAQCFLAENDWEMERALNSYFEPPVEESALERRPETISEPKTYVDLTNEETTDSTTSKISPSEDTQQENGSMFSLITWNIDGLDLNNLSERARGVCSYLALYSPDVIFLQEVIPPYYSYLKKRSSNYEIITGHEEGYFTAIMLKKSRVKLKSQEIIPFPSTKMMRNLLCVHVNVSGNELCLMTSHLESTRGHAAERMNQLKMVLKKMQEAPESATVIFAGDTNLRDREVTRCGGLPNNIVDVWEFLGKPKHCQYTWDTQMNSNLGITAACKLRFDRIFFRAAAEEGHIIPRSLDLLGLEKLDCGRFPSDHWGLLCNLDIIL

This test addresses Tyrosyl-DNA phosphodiesterase 2 (Homo sapiens) (UniProt O95551). Put plainly: human TDP2 enzyme inhibitors, primary screen, biochemical, epi absorbance, recombinant enzyme (AID 720702).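 Note: 0% = DMSO with enzyme and 100% = buffer with substrate but no TDP2.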 To be noted: recombinant TDP2, T5PNP hydrolysis, p-nitrophenol absorbance 415 nm; at 12.8 µM; hits give high values. In short, it runs like this: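 Test system: Human TDP2 enzyme | Reagent: 5 mM T5PNP | Compound dosing: 12.8 µM single point, 1% DMSO | Incubation: Enzyme reaction with compound for 2 h at 37 °C | Technique: p-Nitrophenol epi absorbance | Read-out: % inhibition relative to enzyme-containing and enzyme-free wells | Benchmarks: High control without enzyme, low control DMSO plus TDP2 | Replicates: Singlicate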
With `Cn1nc(N)c2ncc(C(Cl)(Cl)Cl)nc21`, the inhibition is 33.9% (active). Regarding `C/C(=N/O)c1ccc(N2C(=O)C3C4C=CC(C3C2=O)C2C3C(=O)N(c5ccc(/C(C)=N/O)cc5)C(=O)C3C42)cc1` (stereo not given), the inhibition is -7.03% (inactive).

Consider `COc1ccc(C2C(C#N)=C(N)Oc3n[nH]c(C)c32)cc1CN1CCN(c2ccc(F)cc2)CC1` (stereo not given), for which the inhibition was 2.94% (inactive).

Consider `O=C1Nc2ccc([N+](=O)[O-])cc2C1=Nc1cccc(CO)c1`, for which the inhibition was 36.9% (active).

On to `COC(=O)[C@]12C[C@H](CC(=O)NCc3cccs3)C(=O)N(CCc3ccc(OC)c(OC)c3)C1=C[C@H](C(C)C)O[C@@H]2C1CC1`, for which the inhibition was 3.66% (inactive). The result for `C=CCO/N=C(\C)c1c(O)c(C)c(-c2ccccc2)n(-c2ccccc2)c1=O` reads -4.01% (inactive); that for `CCOC(=O)C1=C(C)c2ccccc2OC1C(=O)OCC` (stereo not given), -3.4% (inactive); that for `CC(=O)c1ccc(S(=O)(=O)N2CCC3(CC2)OCCO3)cc1`, 25.2% (active). Next, `Cc1cc2nc3c(=O)[nH]c(=O)nc-3n(C[C@H](O)[C@H](O)[C@H](O)CO)c2cc1C`: 3.4% (inactive). Turning to `C=CCn1c(N)c(C(=O)OCC(C)C)c2nc3ccccc3nc21`, the inhibition was 30.5% (active). Next, `Fc1ccc2nc(COCc3nc4ccc(F)cc4[nH]3)[nH]c2c1`: -1.58% (inactive); `CCCCN(C)C(=O)c1ccc2c(c1)N(CC)C(=O)c1ccccc1S2(=O)=O`: 7.54% (inactive); `O=C(NC1CCCC1)C1CSCCS(=O)(=O)N1Cc1ccccc1` (stereo not given): 7.85% (inactive). The result for `Cc1ccc(S(=O)(=O)N2CCC(C(=O)NCCC3=CCCCC3)CC2)cc1C` reads 33.1% (active). Next, `Cc1ccc(-c2nc(CS(=O)CC(=O)N3CCN(c4ncccn4)CC3)c(C)o2)cc1` (stereo not given): 0.23% (inactive). As to `COc1ccc(S[C@]2(C(=O)N(C)C)CC(=O)N(c3ccc(OC)cc3)[C@@H]2c2ccc(OC)cc2)cc1`, the inhibition is -13.2% (inactive).

In the case of `c1coc(CCNc2ncnc3ccc(-c4ccc5c(c4)OCO5)cc23)c1`, the inhibition was 0.8% (inactive). The result for `O=C(Nc1cc(F)cc(F)c1)OC1CCC12CCC(c1ccccc1)CC2` (stereo not given) reads 3% (inactive); that for `O=C(COC(=O)Cc1c[nH]c2ccccc12)NCCc1ccccc1`, 24.9% (active); that for `CCCCCCCCCCCCCCCC(=O)OC/C=C(C)/C=C/C=C(C)/C=C/C1=C(C)CCCC1(C)C`, 2.56% (inactive). Next, `O=C(CSc1nc2sc3c(c2c(=O)n1-c1ccccc1)CCCC3)NN=Cc1ccc(OCc2ccccc2)cc1`: 8.18% (inactive); `N#Cc1c(N2CCCCC2)nc(N)c2c(N)nc(SCC(=O)O)cc12`: 7.63% (inactive); `CCOC(=O)c1c(C)n(C)c2ccc(OC)c(NS(=O)(=O)CC)c12`: -7.66% (inactive). Turning to `O=C(NCc1ccc(Cl)cc1)C(=O)NCC1CCCN1S(=O)(=O)c1cccs1` (stereo not given), the inhibition was 6.77% (inactive). As for `Cc1sc2nc(SCC(=O)c3ccc(O)c(O)c3)n(Cc3ccco3)c(=O)c2c1C`, the inhibition was -1.34% (inactive).

The inhibition is the drop in the measured response relative to a control, in per cent.
